Experimental data gathered from unrelated publications.
Compare with care: the assays were run in different laboratories.
Target: Cyclin-dependent kinase 16 (CDK16, Homo sapiens, UniProt Q00536)

| SMILES | observed | method | tested at | remaining binding |
| --- | --- | --- | --- | --- |
| COc1cnc(Nc2cccc(S(N)(=O)=O)c2)nc1N1CCN(c2ccccc2)CC1 | binding | competition with immobilised ligand | 1 µM | 79% |
| N[C@@H]1CCN(c2nccc(-c3cnn4ncccc34)n2)C1 | binding | – | 1 µM | 95% |
| CSc1cccnc1N1CCN(Cc2nc3ccccc3[nH]2)CC1 | cell-free assay | competition with immobilised ligand | 1 µM | 81% |
| FC(F)(F)Oc1cccc(-c2cnc3ccc(-c4ccncc4)nn23)c1 | cell-free assay | competition with immobilised ligand | 5 µM | 53% |
| O=C(c1ccc(Nc2nccc(-c3cc4ccccc4s3)n2)cc1)N1CCC(N2CCCC2)CC1 | binding | competition with immobilised ligand | 1 µM | 58% |
| c1ccc(N2CCN(Cc3nc4ccccc4[nH]3)CC2)nc1 | binding | competition with immobilised ligand | 1 µM | 100% |
| CNC(=O)[C@@H]1CC[C@@H](n2c(-c3ccc4cnccc4c3)nc3ccc(C(=O)NCc4cccc(C(N)=O)c4)cc32)C1 | binding | competition with immobilised ligand | 1 µM | 100% |
| CN(C)c1ncc(F)c(-c2cnn3ncccc23)n1 | binding | – | 1 µM | 96% |
| CCN1CCN(Cc2ccc(C(=O)Nc3ccc(C)c(Oc4ccc5c(c4)CC(=O)N5)c3)cc2C(F)(F)F)CC1 | binding | competition with immobilised ligand | 1 µM | 100% |
| CN(C)c1nccc(-c2cnn3ncccc23)n1 | binding | – | 1 µM | 100% |
| C[C@@H]1CN(c2ccc3ncc(-c4ccc5[nH]nc(C6CC6)c5c4)n3n2)C[C@H](C)O1 | binding | competition with immobilised ligand | 50 nM | 98% |
| COc1cc(-c2cn(C3CCc4c(F)cccc4N(CC(F)(F)F)C3=O)nn2)ccc1-n1cnc(C)c1 (stereo not shown) | cell-free assay | competition with immobilised ligand | 1 µM | 82% |
| O=C(NCCCN1CCOCC1)c1ccc(Nc2ncc(Cl)c(-c3ccc(Cl)s3)n2)cc1 | binding | competition with immobilised ligand | 1 µM | 23% |
| CNCc1ccccc1-c1csc([C@H](C)Nc2nc(C)nc3cc(OC)c(OC)cc23)c1 | cell-free assay | competition with immobilised ligand | 1 µM | 83% |
| C[C@@H](c1ccc(-n2cnc3c(N)ncnc32)cc1)N1CCc2nn(C)c(Cc3ccccc3)c2C1=O | binding | competition with immobilised ligand | 0.1 µM | 67% |
| Cc1cnn2ncc(-c3ccnc(N(C)C)n3)c2c1 | binding | – | 1 µM | 100% |
| Cc1noc([C@H]2C[C@@H](c3ccc(C(F)(F)F)cc3)CN(C(=O)N3CCS(=O)(=O)C3)C2)n1 | cell-free assay | competition with immobilised ligand | 1 µM | 100% |
| O=C(NCC1CCOCC1)c1n[nH]cc1NC(=O)c1c(F)cccc1F | binding | competition with immobilised ligand | 1 µM | 57% |
| O=C(c1ccc(Nc2ncc(Cl)c(-c3cc4ccccc4s3)n2)cc1)N1CCC(N2CCCC2)CC1 | binding | competition with immobilised ligand | 1 µM | 0.7% |
| Cc1nc(N2CC[C@@H](O)C2)ncc1-c1cc(C(F)(F)F)cc2[nH]ncc12 | binding | competition with immobilised ligand | 1 µM | 75% |
| COc1ccnn2ncc(-c3ccnc(N(C)C)n3)c12 | binding | – | 1 µM | 100% |
| CC(C)CC(=O)N1CCc2nc(-c3ccc(Br)cc3)nc(N(C)Cc3ccccc3)c2C1 | cell-free assay | competition with immobilised ligand | 0.1 µM | 100% |
| c1cnn2ncc(-c3ccnc(N4CCC45COC5)n3)c2c1 | binding | – | 1 µM | 97% |
| C[C@@]1(Cc2ccc(C#N)cc2)C(=O)N(c2cc(Cl)cc(Cl)c2)c2ncc(C(=O)NC3(c4nc(C5CCC5)no4)CC3)n21 | cell-free assay | competition with immobilised ligand | 1 µM | 97% |
| F[C@@H]1CCN(c2nccc(-c3cnn4ncccc34)n2)C1 | binding | – | 1 µM | 100% |
